How the values were obtained:
Oct1+/+ and Oct1-/- mice = assay: Toxicity study of CDPCP in Oct1+/+ and Oct1-/- mice; type: in vivo, mouse; conditions: for Kidney histopathological examination (affected/examined animals) / Liver histopathological examination (affected/examined animals): 24 hr after third i.v. dose; for liver-to-body-weight ratio increase compared with saline-treated mice: 120 mg/kg reduced to 90 mg/kg
How it was run: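 Male Oct1+/+ and Oct1-/- mice (8 weeks, ≥9 per group) were randomised to saline or test compound. Dosing was by tail vein once weekly ×3 (120 mg/kg initially, later 90 mg/kg). Body weight was recorded three times weekly. Mice were fasted ≥16 h and killed under isoflurane 24 h after the last dose. Measures: serum ALT/AST/ALKP and liver weight. Liver and kidney were fixed in 4% paraformaldehyde, paraffin-embedded and H&E stained; affected/examined animals were counted.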

human OCT1 = target: T1, human OCT1 (Homo sapiens, UniProt O15245); assay: Cellular accumulation of platinum in HEK-hOCT1 cells; type: in vitro ADME; conditions: 10 μM, 1 h
T1 sequence (O15245 1-554): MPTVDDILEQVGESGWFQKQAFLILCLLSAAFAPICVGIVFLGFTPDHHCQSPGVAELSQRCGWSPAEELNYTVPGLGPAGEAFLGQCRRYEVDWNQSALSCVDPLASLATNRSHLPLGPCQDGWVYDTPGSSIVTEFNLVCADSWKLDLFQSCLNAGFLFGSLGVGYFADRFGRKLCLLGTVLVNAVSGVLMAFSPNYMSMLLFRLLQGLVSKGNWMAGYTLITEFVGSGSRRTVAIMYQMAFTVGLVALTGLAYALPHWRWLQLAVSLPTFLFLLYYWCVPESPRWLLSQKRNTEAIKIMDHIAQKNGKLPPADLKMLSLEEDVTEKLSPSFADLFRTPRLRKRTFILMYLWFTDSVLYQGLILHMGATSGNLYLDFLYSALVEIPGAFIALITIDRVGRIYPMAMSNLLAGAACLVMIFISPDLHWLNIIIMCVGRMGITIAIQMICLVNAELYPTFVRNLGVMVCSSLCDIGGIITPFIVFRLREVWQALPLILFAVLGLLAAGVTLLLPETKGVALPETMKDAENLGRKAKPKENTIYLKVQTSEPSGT
How it was run: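 HEK293 cells stably carrying full-length mouse Oct1 cDNA in pcDNA5/FRT, selected with hygromycin B; the human OCT1 line's construct is not described. Cells grown in DMEM H21 with 10% FBS at 37°C, 5% CO2. Exposed to 10 μM test compound in serum-free medium for 1 h, then washed 3× with ice-cold PBS. Digested in 70% nitric acid at 65°C for ≥2.5 h. Pt measured by ICP-MS, normalised to BCA protein.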

[1] = Oct1+/+ mice, i.v. once weekly for 3 weeks
[2] = Oct1-/- mice, i.v. once weekly for 3 weeks

## [NH3+][Pt-2]([NH3+])([Cl])[n+]1ccccc1 (stereo not drawn) [CDPCP, cis-diammine(pyridine)chloroplatinum(II)]
Oct1+/+ and Oct1-/- mice; OCT1+/+ mice
  Kidney histopathological examination (affected/examined animals): Normal (4/4)
  Liver histopathological examination (affected/examined animals): Severe swollen hepatocytes (3/4); Mild swollen hepatocytes(1/4)
Oct1+/+ and Oct1-/- mice; OCT1-/- mice
  Kidney histopathological examination (affected/examined animals): Kidney tube protein contents (3/4); kidney hyaline necrosis (1/4)
  Liver histopathological examination (affected/examined animals): Mild swollen hepatocytes(1/4)
Oct1+/+ and Oct1-/- mice; Oct1+/+ mice
  serum BUN levels vs saline: significantly reduced
Oct1+/+ and Oct1-/- mice; [1]
  actual liver weight: 1.23 g
  liver-to-body-weight ratio increase compared with saline-treated mice: 28.8%
Oct1+/+ and Oct1-/- mice; Oct1+/+ mice, vs saline
  serum glucose levels: significant increase
  total serum protein levels: significant decrease
Oct1+/+ and Oct1-/- mice; Oct1-/- mice
  serum BUN vs saline: not affected
Oct1+/+ and Oct1-/- mice; [2]
  actual liver weight: 1.02 g
  liver-to-body-weight ratio increase compared with saline-treated mice: 14.7%
Oct1+/+ and Oct1-/- mice; both Oct1+/+ and Oct1-/- mice
  serum creatinine levels vs saline: not significantly different
Oct1+/+ and Oct1-/- mice; dose-range finding toxicity study
  dose resulting in significant changes in body weight, liver-to-body-weight ratio, liver function and hematology: ≥ 90 mg/kg
Oct1+/+ and Oct1-/- mice; either Oct1+/+ or Oct1-/- mice
  histological examination of intestine: no signs of intestinal toxicity
Oct1+/+ and Oct1-/- mice; either Oct1+/+ or Oct1-/- mice, i.v. once weekly for 3 weeks
  activities of ALT, AST and ALKP: not affected
Oct1+/+ and Oct1-/- mice; i.v. once weekly for 3 weeks
  body weight loss in Oct1-/- mice compared with Oct1+/+ mice: much greater
Oct1+/+ and Oct1-/- mice; wild-type mice, 120 mg/kg, dose-finding studies (data not shown)
  ALT: significant increases
Human OCT1
  uptake of platinum: 852 ± 135 pmol/mg protein/hr

— article PMC3040319 (Pharmaceutical Research, 2010)
